Columns and labels:
Cytochrome P450 1A2 = molecular target: T1, Cytochrome P450 1A2 (Homo sapiens, UniProt P05177); experiment: Inhibition of CYP1A2; type: ADME
T1 sequence (P05177 whole entry): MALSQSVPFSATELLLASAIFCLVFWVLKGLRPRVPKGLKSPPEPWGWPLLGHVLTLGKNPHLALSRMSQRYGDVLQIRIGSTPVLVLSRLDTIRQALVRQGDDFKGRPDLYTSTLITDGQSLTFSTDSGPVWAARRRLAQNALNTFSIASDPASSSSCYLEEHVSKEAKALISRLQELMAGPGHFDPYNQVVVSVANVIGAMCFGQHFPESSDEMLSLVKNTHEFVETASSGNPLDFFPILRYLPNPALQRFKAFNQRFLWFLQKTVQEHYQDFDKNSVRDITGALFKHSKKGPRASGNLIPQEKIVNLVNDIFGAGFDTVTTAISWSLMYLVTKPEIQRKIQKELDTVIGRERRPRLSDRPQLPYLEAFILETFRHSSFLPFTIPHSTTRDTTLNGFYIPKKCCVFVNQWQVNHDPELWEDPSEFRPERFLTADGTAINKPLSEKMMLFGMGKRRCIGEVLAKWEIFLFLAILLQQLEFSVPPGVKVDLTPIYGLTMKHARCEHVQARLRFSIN
Summary of the method: (§1)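 Inhibition tested against five major CYP isoforms; IC50 determined.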

[1] = Plasma protein binding in rat; type: ADME, cell-free; details: read-out: PPB (converted)
[2] = Clearance in mouse at 3 mg/kg, po by LC-MS/MS analysis; type: ADME, organism-based; set-up: dose 3 mg/kg, route oral; details: in vivo
[3] = Tmax in dog at 3 mg/kg, po by LC-MS/MS analysis; type: ADME, organism-based, Canis lupus familiaris; set-up: dose 3 mg/kg, route oral; details: in vivo
[4] = Ratio of drug level in brain to plasma in Sprague-Dawley rat at 3 mg/kg, po and iv after 0.75 to 3 hrs by LC-MS/MS analysis; type: ADME, organism-based; set-up: dose 3 mg/kg, route oral; details: read-out: BPR
Summary of the method: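 Brain (µg/mg) and plasma (µg/mL) levels were measured after oral dosing, with three rats per time point. The b/p ratio was the mean of the nine individual ratios.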

[5] = molecular target: Voltage-gated inwardly rectifying potassium channel KCNH2 (Homo sapiens, UniProt Q12809); experiment: Inhibition of human ERG by patch-clamp assay
Mus musculus [6] = experiment: Volume of distribution at steady state in mouse at 3 mg/kg, po by LC-MS/MS analysis; type: ADME, organism-based; set-up: dose 3 mg/kg, route oral; details: in vivo
[7] = Drug uptake in Sprague-Dawley rat brain at 0.3 mg/kg, po after 1 hr; type: ADME, organism-based; set-up: dose 0.3 mg/kg, route oral
Summary of the method: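 Whole-brain concentration measured 1 h after a 0.3 mg/kg oral dose in rat, the time coinciding with the drinking measurement; expressed […].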

[8] = Cmax in mouse at 3 mg/kg, po by LC-MS/MS analysis; type: ADME, organism-based; set-up: dose 3 mg/kg, route oral; details: in vivo
Canis familiaris [9] = experiment: Volume of distribution at steady state in dog at 3 mg/kg, po by LC-MS/MS analysis; type: ADME, organism-based, Canis lupus familiaris; set-up: dose 3 mg/kg, route oral; details: in vivo
[10] = Oral bioavailability in Sprague-Dawley rat at 3 mg/kg by LC-MS/MS analysis; type: ADME, organism-based; details: in vivo
Summary of the method: (§2)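 Rat PK after IV and PO dosing; plasma Cmax, Tmax, IV half-life and Vss determined; oral bioavailability from AUCpo/AUCiv. Metabolite exposure determined after a 3 mg/kg PO parent dose.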

[11] = Half life in Sprague-Dawley rat at 3 mg/kg, iv by LC-MS/MS analysis; type: ADME, organism-based; set-up: dose 3 mg/kg, route intravenous; details: in vivo; summary of the method: as §2
Histamine H3 receptor [12] = molecular target: Histamine H3 receptor (Rattus norvegicus, UniProt Q9QYN8); experiment: Displacement of N-[3H]-methylhistamine from histamine H3 receptor in rat cortex membranes; type: cell membranes, Membrane
[13] = Tmax in mouse at 3 mg/kg, po by LC-MS/MS analysis; type: ADME, organism-based; set-up: dose 3 mg/kg, route oral; details: in vivo
[14] = Cmax in monkey at 3 mg/kg, po by LC-MS/MS analysis; type: ADME, organism-based, Macaca mulatta; set-up: dose 3 mg/kg, route oral; details: rhesus monkey, in vivo
[15] = Half life in monkey at 3 mg/kg, po by LC-MS/MS analysis; type: ADME, organism-based, Macaca mulatta; set-up: dose 3 mg/kg, route oral; details: rhesus monkey, in vivo
Cytochrome P450 2D6 = Cytochrome P450 2D6 (Homo sapiens, UniProt P10635); experiment: Inhibition of CYP2D6; type: ADME; summary of the method: as §1
[16] = Clearance in Sprague-Dawley rat at 3 mg/kg, po by LC-MS/MS analysis; type: ADME, organism-based; set-up: dose 3 mg/kg, route oral; details: in vivo
[17] = Oral bioavailability in monkey at 3 mg/kg by LC-MS/MS analysis; type: ADME, organism-based, Macaca mulatta; details: rhesus monkey, in vivo
Cytochrome P450 2C19 = Cytochrome P450 2C19 (Homo sapiens, UniProt P33261); experiment: Inhibition of CYP2C19; type: ADME; summary of the method: as §1
[18] = Oral bioavailability in mouse at 3 mg/kg by LC-MS/MS analysis; type: ADME, organism-based; details: in vivo
Histamine H3 receptor [19] = molecular target: T2, Histamine H3 receptor (Homo sapiens, UniProt Q9Y5N1); experiment: Binding affinity to human cloned histamine H3 receptor
[20] = Half life in mouse at 3 mg/kg, po by LC-MS/MS analysis; type: ADME, organism-based; set-up: dose 3 mg/kg, route oral; details: in vivo
Rattus norvegicus [21] = experiment: Volume of distribution at steady state in Sprague-Dawley rat at 3 mg/kg, po by LC-MS/MS analysis; type: ADME, organism-based; set-up: dose 3 mg/kg, route oral; details: in vivo
Histamine H3 receptor [22] = molecular target: T2, Histamine H3 receptor; experiment: Inverse agonist activity at human cloned histamine H3 receptor by [35S]GTPgammaS binding assay; type: functional
[23] = Half life in Sprague-Dawley rat at 3 mg/kg, po by LC-MS/MS analysis; type: ADME, organism-based; set-up: dose 3 mg/kg, route oral; details: in vivo
[24] = Clearance in dog at 3 mg/kg, po by LC-MS/MS analysis; type: ADME, organism-based, Canis lupus familiaris; set-up: dose 3 mg/kg, route oral; details: in vivo
[25] = Cmax in Sprague-Dawley rat plasma at 3 mg/kg, po and iv by LC-MS/MS analysis; type: ADME, organism-based; set-up: dose 3 mg/kg, route oral; summary of the method: as §2
Rhesus monkey [26] = experiment: Hepatic blood flow in monkey at 3 mg/kg, po by LC-MS/MS analysis; type: ADME, organism-based, Macaca mulatta, Liver; set-up: dose 3 mg/kg, route oral; details: in vivo
Rattus norvegicus [27] = experiment: Inhibition of RAMH-induced dipsogenia in Sprague-Dawley rat at 0.6 mg/kg, po administered 6 hrs prior to RAMH challenge measured up to 20 mins; type: functional
Summary of the method: (§3)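 Rats given compound orally 0.5 h (or, for duration of action, at selected times up to 6 h) before RAMH 10 mg/kg SC; water consumed over 20 min measured. Screening doses 1 or 0.3 mg/kg PO, also 0.1 mg/kg; duration study at 0.6 mg/kg PO. MED = minimum dose fully inhibiting drinking; means ± SEM.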

Canis lupus familiaris [28] = experiment: Cardiotoxicity in dog assessed as increase in mean arterial blood pressure at 10 to 30 mg/kg, po after 60 mins; details: in vivo, 1 h
[29] = Cmax in dog at 3 mg/kg, po by LC-MS/MS analysis; type: ADME, organism-based, Canis lupus familiaris; set-up: dose 3 mg/kg, route oral; details: in vivo
[30] = Oral bioavailability in dog at 3 mg/kg by LC-MS/MS analysis; type: ADME, organism-based, Canis lupus familiaris; details: in vivo
Canis lupus familiaris [31] = experiment: Cardiotoxicity in dog assessed as increase in mean arterial blood pressure at 10 to 30 mg/kg, po; details: in vivo
Rattus norvegicus [32] = experiment: Hepatic blood flow in Sprague-Dawley rat at 3 mg/kg, po by LC-MS/MS analysis; type: ADME, organism-based, Liver; set-up: dose 3 mg/kg, route oral; details: in vivo
Cytochrome P450 3A4 = Cytochrome P450 3A4 (Homo sapiens, UniProt P08684); experiment: Inhibition of CYP3A4; type: ADME; summary of the method: as §1
Salmonella typhimurium = experiment: Mutagenic activity in Salmonella Typhimurium by micro-Ames assay; type: toxicity, organism-based; details: salmonella enterica subsp. enterica serovar typhimurium
Rattus norvegicus [33] = experiment: Volume of distribution at steady state in Sprague-Dawley rat at 3 mg/kg, po and iv by LC-MS/MS analysis; type: ADME, organism-based; set-up: dose 3 mg/kg, route oral; details: in vivo
Summary of the method: (§4)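 Rats were given the compound both IV and PO in a routine PK study. Tmax came from the PO arm and Vss from the IV arm.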

Rhesus monkey [34] = experiment: Volume of distribution at steady state in monkey at 3 mg/kg, po by LC-MS/MS analysis; type: ADME, organism-based, Macaca mulatta; set-up: dose 3 mg/kg, route oral; details: in vivo
[35] = Tmax in Sprague-Dawley rat at 3 mg/kg, po and iv by LC-MS/MS analysis; type: ADME, organism-based; set-up: dose 3 mg/kg, route oral; details: in vivo; summary of the method: as §4
Cytochrome P450 2C9 = Cytochrome P450 2C9 (Homo sapiens, UniProt P11712); experiment: Inhibition of CYP2C9; type: ADME; summary of the method: as §1
Mus musculus [36] = experiment: Hepatic blood flow in mouse at 3 mg/kg, po by LC-MS/MS analysis; type: ADME, organism-based, Liver; set-up: dose 3 mg/kg, route oral; details: in vivo
[37] = Half life in dog at 3 mg/kg, po by LC-MS/MS analysis; type: ADME, organism-based, Canis lupus familiaris; set-up: dose 3 mg/kg, route oral; details: in vivo
[38] = Plasma protein binding in human; type: ADME, cell-free; details: read-out: PPB (converted)
[39] = Clearance in monkey at 3 mg/kg, po by LC-MS/MS analysis; type: ADME, organism-based, Macaca mulatta; set-up: dose 3 mg/kg, route oral; details: rhesus monkey, in vivo
[40] = Tmax in monkey at 3 mg/kg, po by LC-MS/MS analysis; type: ADME, organism-based, Macaca mulatta; set-up: dose 3 mg/kg, route oral; details: rhesus monkey, in vivo
hERG (KCNH2) = hERG (KCNH2) (Homo sapiens, UniProt Q12809); experiment: Inhibition of human ERG at 3 uM by patch-clamp assay
Rattus norvegicus [41] = experiment: Inhibition of RAMH-induced dipsogenia in po dosed Sprague-Dawley rat administered 30 mins prior to RAMH challenge measured up to 20 mins; type: functional; details: read-out: MED; summary of the method: as §3
Canis familiaris [42] = experiment: Hepatic blood flow in dog at 3 mg/kg, po by LC-MS/MS analysis; type: ADME, organism-based, Canis lupus familiaris, Liver; set-up: dose 3 mg/kg, route oral; details: in vivo
[43] = Cmax in Sprague-Dawley rat at 3 mg/kg, po by LC-MS/MS analysis; type: ADME, organism-based; set-up: dose 3 mg/kg, route oral; details: in vivo; summary of the method: as §2

T2 sequence (Q9Y5N1 whole entry): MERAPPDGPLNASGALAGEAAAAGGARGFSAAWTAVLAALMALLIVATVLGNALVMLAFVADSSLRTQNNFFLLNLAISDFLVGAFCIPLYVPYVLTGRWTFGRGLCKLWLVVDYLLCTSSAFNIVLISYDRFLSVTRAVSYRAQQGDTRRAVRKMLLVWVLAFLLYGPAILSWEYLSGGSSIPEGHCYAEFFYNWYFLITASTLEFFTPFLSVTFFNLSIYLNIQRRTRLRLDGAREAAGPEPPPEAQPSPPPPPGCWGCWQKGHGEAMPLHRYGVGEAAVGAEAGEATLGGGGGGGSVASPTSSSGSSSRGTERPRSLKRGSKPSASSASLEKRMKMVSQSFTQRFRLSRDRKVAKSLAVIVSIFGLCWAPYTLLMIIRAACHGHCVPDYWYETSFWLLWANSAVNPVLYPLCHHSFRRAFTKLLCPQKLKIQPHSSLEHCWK
Chain of Cytochrome P450 2C19 (P33261 whole entry): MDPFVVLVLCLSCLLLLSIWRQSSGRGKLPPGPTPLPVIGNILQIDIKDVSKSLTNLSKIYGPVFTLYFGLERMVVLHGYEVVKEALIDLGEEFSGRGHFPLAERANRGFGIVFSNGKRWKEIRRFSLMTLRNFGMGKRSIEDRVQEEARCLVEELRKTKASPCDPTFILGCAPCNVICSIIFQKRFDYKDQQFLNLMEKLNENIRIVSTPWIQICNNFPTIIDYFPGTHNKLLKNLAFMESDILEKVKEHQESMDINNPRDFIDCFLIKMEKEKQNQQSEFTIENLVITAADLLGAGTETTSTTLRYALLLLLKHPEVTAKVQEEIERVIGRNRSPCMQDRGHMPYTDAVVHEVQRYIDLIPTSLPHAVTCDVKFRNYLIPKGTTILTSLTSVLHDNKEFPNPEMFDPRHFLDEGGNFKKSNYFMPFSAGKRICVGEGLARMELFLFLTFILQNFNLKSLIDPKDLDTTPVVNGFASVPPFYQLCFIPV
Chain of Cytochrome P450 2C9 (P11712 whole entry): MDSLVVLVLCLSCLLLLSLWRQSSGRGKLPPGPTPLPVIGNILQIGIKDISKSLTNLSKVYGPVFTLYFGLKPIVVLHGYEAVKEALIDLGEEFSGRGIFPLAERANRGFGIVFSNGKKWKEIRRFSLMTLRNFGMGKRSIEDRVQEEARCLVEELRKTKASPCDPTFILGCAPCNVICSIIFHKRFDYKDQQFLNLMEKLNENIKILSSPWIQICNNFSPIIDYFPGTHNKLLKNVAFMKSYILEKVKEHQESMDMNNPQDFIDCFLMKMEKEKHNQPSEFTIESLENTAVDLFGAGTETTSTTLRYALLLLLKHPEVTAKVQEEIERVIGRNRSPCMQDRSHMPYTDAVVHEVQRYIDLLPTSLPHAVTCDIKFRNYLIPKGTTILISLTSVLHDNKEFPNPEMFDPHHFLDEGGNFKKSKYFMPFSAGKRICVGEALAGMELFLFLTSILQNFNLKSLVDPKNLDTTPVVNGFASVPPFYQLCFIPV
Chain of Cytochrome P450 3A4 (P08684 whole entry): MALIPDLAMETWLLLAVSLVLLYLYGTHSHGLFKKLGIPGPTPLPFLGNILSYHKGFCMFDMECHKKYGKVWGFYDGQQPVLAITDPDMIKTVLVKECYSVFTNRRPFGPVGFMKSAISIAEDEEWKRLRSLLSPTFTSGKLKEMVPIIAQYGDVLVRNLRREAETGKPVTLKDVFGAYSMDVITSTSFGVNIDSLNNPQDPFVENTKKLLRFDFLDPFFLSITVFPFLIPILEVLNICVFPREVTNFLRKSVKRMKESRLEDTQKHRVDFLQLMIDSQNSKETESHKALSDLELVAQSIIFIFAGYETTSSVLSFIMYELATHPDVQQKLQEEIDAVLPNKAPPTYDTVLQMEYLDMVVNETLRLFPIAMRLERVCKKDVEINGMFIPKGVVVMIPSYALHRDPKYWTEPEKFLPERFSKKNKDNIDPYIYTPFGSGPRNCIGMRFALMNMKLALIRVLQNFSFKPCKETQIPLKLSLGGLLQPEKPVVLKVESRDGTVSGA
Chain of Histamine H3 receptor (Rattus norvegicus, UniProt Q9QYN8) (Q9QYN8 whole entry): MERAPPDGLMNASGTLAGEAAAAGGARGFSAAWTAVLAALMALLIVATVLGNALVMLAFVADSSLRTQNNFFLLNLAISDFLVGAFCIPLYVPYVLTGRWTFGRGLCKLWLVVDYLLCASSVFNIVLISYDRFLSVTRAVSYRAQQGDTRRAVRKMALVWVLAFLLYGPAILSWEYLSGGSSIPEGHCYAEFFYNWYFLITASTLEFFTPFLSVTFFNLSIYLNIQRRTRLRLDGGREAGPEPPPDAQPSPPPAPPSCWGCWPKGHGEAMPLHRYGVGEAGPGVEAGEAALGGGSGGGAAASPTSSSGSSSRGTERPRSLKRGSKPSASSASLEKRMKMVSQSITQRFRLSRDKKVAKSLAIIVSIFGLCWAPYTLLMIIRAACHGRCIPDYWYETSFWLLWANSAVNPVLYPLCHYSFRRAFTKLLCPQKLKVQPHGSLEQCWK
Chain of hERG (KCNH2) (Q12809 whole entry): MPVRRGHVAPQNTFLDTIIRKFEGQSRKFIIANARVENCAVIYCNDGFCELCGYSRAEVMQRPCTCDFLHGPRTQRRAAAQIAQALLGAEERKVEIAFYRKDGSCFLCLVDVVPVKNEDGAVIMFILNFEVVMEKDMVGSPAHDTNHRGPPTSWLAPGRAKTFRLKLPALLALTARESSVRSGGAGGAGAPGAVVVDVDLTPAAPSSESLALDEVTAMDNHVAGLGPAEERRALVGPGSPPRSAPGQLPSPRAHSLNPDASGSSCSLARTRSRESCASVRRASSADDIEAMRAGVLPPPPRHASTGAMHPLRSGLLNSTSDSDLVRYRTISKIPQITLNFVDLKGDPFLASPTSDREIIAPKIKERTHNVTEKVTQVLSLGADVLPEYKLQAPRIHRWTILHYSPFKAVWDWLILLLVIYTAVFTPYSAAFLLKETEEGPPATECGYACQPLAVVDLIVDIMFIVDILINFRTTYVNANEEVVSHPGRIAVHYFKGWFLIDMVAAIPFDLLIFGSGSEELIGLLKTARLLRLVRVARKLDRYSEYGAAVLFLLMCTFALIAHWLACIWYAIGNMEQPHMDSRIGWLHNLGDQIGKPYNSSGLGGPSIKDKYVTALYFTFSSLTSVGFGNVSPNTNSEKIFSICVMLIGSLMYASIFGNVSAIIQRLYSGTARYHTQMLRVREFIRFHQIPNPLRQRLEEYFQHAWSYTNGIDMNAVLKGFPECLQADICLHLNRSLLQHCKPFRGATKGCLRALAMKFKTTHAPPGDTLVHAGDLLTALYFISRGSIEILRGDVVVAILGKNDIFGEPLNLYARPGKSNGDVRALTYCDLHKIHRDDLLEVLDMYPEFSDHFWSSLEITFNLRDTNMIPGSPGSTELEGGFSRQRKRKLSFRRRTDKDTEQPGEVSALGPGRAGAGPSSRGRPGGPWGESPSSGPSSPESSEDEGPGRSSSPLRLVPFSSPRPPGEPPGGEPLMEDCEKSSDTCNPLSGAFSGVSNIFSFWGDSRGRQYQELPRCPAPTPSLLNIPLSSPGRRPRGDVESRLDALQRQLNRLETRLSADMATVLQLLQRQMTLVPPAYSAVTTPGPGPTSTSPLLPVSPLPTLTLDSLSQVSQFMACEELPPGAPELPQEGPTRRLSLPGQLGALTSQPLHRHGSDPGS
Chain of Voltage-gated inwardly rectifying potassium channel KCNH2 (Q12809 whole entry): as above

IC50 (Cytochrome P450 1A2): > 40 µM
fraction unbound [1]: 0.26
CL/F [2]: 72.7 mL/min/kg
Tmax [3]: 0.8 h
Kp [4]: 3.3
Vdss (Mus musculus [6]): 2.54 L/kg
concentration at 1 h [7]: 17 ng/g
Cmax [8]: 80 ng/mL
Vdss (Canis familiaris [9]): 2.89 L/kg
bioavailability [10]: 27.3%
half-life [11]: 1.9 h
Ki (Histamine H3 receptor [12]): 0.0007 µM
Tmax [13]: 1 h
Cmax [14]: 550 ng/mL
half-life [15]: 6.9 h
IC50 (Cytochrome P450 2D6): > 40 µM
CL/F [16]: 74.3 mL/min/kg
bioavailability [17]: 67.5%
IC50 (Cytochrome P450 2C19): > 40 µM
bioavailability [18]: 35.4%
Ki (Histamine H3 receptor [19]): 0.0042 µM
half-life [20]: 1.5 h
Vdss (Rattus norvegicus [21]): 7.54 L/kg
IC50 (Histamine H3 receptor [22]): 0.0007 µM
half-life [23]: 1.9 h
CL/F [24]: 13.7 mL/min/kg
Cmax [25]: 104 ng/mL
QH (Rhesus monkey [26]): 14%
Cmax [29]: 600 ng/mL
bioavailability [30]: 100%
QH (Rattus norvegicus [32]): 106%
IC50 (Cytochrome P450 3A4): > 40 µM
Vdss (Rattus norvegicus [33]): 7.5 L/kg
Vdss (Rhesus monkey [34]): 2.16 L/kg
Tmax [35]: 0.5 h
IC50 (Cytochrome P450 2C9): > 40 µM
QH (Mus musculus [36]): 78%
half-life [37]: 5 h
fraction unbound [38]: 0.26
CL/F [39]: 6.17 mL/min/kg
Tmax [40]: 2.3 h
QH (Canis familiaris [42]): 43%
Cmax [43]: 100 ng/mL
SMILES: COCCCS(=O)(=O)c1ccc(-c2ccc(CCN3CCC[C@H]3C)cc2)cc1
IC50 [5]: 11 µM
inhibition in vivo at 0.6 mg/kg (Rattus norvegicus [27]): < 20%
Activity (Canis lupus familiaris [28]): Non-toxic
Activity (Canis lupus familiaris [31]): Toxic
Activity (Salmonella typhimurium): Non-toxic
inhibition at 3 µM (hERG (KCNH2)): 14%
minimal effective dose (Rattus norvegicus [41]): 0.3 mg/kg
